Reference: ChEMBL document CHEMBL1165974, “Novel pyrazole derivatives: synthesis and evaluation of anti-angiogenic activity” (Bioorg Med Chem, 2010)
Active and inactive are the calls of the source. No cut-off for these calls is given here.

How the values were obtained:
[1] = Antiangiogenic activity in MAEC assessed as inhibition of cell proliferation after 5 days by Coulter counting analysis; assay type: functional; settings: Mus musculus, 120 h
Procedure, shortened: (§1)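 Cells seeded at 10,000 cells per cm2; after 16 h given fresh medium containing test compounds. Trypsinized on day 5 and counted by Coulter counter. […] Tumour lines kept in DMEM with 10 mM Hepes and 10% FBS.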

HeLa = assay: Cytostatic activity against human HeLa cells after 5 days by Coulter counting analysis; assay type: functional, cell-based; settings: 120 h; procedure, shortened: as §1
Gallus gallus [2] = species: Gallus gallus; assay: Antiangiogenic activity in chicken embryo chorioallantoic membrane model assessed as inhibition of VEGF-induced angiogenesis at 50 nmol after 2 days by photographic analysis
[3] = Antiangiogenic activity in BAEC assessed as inhibition of cell proliferation after 5 days by Coulter counting analysis; assay type: functional, cell-based; settings: Bos taurus, 120 h; procedure, shortened: as §1
MCF7 = assay: Cytostatic activity against human MCF7 cells after 5 days by Coulter counting analysis; assay type: functional, cell-based; settings: MCF7, 120 h; procedure, shortened: as §1
Gallus gallus [4] = species: Gallus gallus; assay: Antiangiogenic activity in chicken embryo chorioallantoic membrane model assessed as complete inhibition of VEGF-induced angiogenesis at 50 nmol after 2 days by photographic analysis
[5] = Antiangiogenic activity in MAEC assessed as inhibition of cell migration-associated wound closure at 50 uM after 8 hrs imaging analysis; assay type: functional; settings: Mus musculus
Procedure, shortened: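 Confluent MAEC monolayers wounded with a 1.0-mm wide tip, then incubated in fresh medium with 10% FCS plus compound (10 and 50 μM). At 8 h, wounds photographed; cells invading the wound quantified by computerized analysis of digitized images. Results as mean ± SEM.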

Structure (SMILES)	IC50 [1] [µM]	IC50 (HeLa) [µM]	inhibition (Gallus gallus [2])	IC50 [3] [µM]	IC50 (MCF7) [µM]	inhibition (Gallus gallus [4])	inhibition at 50 µM [5] [%]
CCOC(=O)/C=C/c1cn(-c2ccc(O)cc2)nc1-c1cc(O)ccc1O	12	–	–	–	–	–	–
O=Cc1cn(-c2ccc(O)cc2)nc1-c1ccc(O)c(O)c1	12	39	Toxic	17	24	–	–
O=c1c2cn(-c3ccc(O)cc3)nc2c2cc(O)c(O)cc2n1O	–	–	Active	–	–	–	–
CCOC(=O)/C=C/c1cn(-c2ccc(O)cc2)nc1-c1ccc(O)c(O)c1	6.2	–	–	–	–	–	–
O=c1c2cn(-c3ccc(O)cc3)nc2c2cc(O)ccc2n1O	25	37	64%	38	26	Active	76
O=C(O)/C=C/c1cn(-c2ccc(O)cc2)nc1-c1cccc(O)c1	> 100	–	–	–	–	–	–
O=Cc1cn(-c2ccc(O)cc2)nc1-c1ccc(O)cc1	44	37	48%	32	38	–	–
O=Cc1cn(-c2ccc(O)cc2)nc1-c1ccccc1	> 100	79	inactive	64	47	–	–
O=Cc1cn(-c2ccc(O)cc2)nc1-c1cc(O)ccc1O	43	≥ 100	Toxic	≥ 100	≥ 100	–	–
O=C(O)/C=C/c1cn(-c2ccc(O)cc2)nc1-c1ccc(O)c(O)c1	> 100	–	–	–	–	–	–
O=C(O)/C=C/c1cn(-c2ccc(O)cc2)nc1-c1ccccc1	> 100	–	–	–	–	–	–
O=C(O)/C=C/c1cn(-c2ccc(O)cc2)nc1-c1ccc(O)cc1	> 100	–	–	–	–	–	–
O=c1c2cn(-c3ccc(O)cc3)nc2c2c(O)ccc(O)c2n1O	–	–	Active	–	–	–	–
O=c1c2cn(-c3ccc(O)cc3)nc2c2ccccc2n1O	7	8.9	Active	4.6	5.8	–	–
CCOC(=O)/C=C/c1cn(-c2ccc(O)cc2)nc1-c1ccccc1	29	–	–	–	–	–	–
CCOC(=O)/C=C/c1cn(-c2ccc(O)cc2)nc1-c1cccc(O)c1	14	–	–	–	–	–	–
O=Cc1cn(-c2ccc(O)cc2)nc1-c1cccc(O)c1	42	37	50%	29	29	–	–
O=C(O)/C=C/c1cn(-c2ccc(O)cc2)nc1-c1cc(O)ccc1O	> 100	–	–	–	–	–	–
CCOC(=O)/C=C/c1cn(-c2ccc(O)cc2)nc1-c1ccc(O)cc1	25	–	–	–	–	–	–
O=c1c2cn(-c3ccc(O)cc3)nc2c2ccc(O)cc2n1O	42	38	Active	52	25	–	–
